In article PMC4439361 (Current drug discovery technologies, 2015):
Converted amounts (≈) assume the structure as drawn. Like-named read-outs stand apart in the source and are kept apart here.

Columns and labels:
E. coli (ATCC 25922) = test: Broth microdilution MIC; type: cell-based; conditions: Escherichia coli, ATCC25922
[1] = system: S. pneumoniae (ATCC 49619); test: Broth microdilution MIC; type: cell-based; conditions: Streptococcus pneumoniae, ATCC49619
[2] = system: H. influenzae (ATCC 49766); test: Broth microdilution MIC; type: cell-based; conditions: Haemophilus influenzae, ATCC49766
S. pneumoniae PheRS = S. pneumoniae PheRS (Streptococcus pneumoniae serotype 2, UniProt Q04LU1); test: tRNA aminoacylation assay in SPA format, S. pneumoniae PheRS; type: biochemical
S. pneumoniae PheRS, sequence (Q04LU1 whole entry): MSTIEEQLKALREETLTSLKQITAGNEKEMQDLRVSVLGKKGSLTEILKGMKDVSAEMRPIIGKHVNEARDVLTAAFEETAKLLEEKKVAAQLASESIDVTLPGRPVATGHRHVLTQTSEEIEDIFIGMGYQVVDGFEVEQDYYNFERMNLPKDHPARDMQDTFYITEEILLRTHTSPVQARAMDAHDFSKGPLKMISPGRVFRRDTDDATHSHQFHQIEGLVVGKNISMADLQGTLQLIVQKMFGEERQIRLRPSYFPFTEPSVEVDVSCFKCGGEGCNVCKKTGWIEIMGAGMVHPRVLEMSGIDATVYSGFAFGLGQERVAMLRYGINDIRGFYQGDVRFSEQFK

[3] = system: P. aeruginosa (hypersensitive); test: Broth microdilution MIC; type: cell-based; conditions: Pseudomonas aeruginosa, ATCC35151
[4] = molecular target: T1, human mitochondrial PheRS (hmPheRS) (Homo sapiens, UniProt O95363); test: Human mitochondrial PheRS aminoacylation assay; type: biochemical; conditions: 132 μM compound; 0.2 μM hmPheRS; average of three assays
T1 sequence (O95363 1-451): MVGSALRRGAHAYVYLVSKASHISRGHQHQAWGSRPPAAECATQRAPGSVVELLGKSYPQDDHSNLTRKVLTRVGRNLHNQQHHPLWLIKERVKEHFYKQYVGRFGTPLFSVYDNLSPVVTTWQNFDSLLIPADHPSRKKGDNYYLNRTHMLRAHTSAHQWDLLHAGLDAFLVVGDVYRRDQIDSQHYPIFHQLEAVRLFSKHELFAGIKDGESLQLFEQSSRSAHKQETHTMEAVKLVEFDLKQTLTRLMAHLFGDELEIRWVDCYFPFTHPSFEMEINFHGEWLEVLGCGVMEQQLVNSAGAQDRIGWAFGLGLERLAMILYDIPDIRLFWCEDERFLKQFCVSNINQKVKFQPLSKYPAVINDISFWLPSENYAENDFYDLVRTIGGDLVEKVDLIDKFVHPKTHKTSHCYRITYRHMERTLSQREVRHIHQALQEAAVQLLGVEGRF

P. aeruginosa PheRS = P. aeruginosa PheRS (Pseudomonas aeruginosa, UniProt Q9I0A3); test: tRNA aminoacylation assay in SPA format, P. aeruginosa PheRS; type: biochemical
P. aeruginosa PheRS, sequence (Q9I0A4 whole entry): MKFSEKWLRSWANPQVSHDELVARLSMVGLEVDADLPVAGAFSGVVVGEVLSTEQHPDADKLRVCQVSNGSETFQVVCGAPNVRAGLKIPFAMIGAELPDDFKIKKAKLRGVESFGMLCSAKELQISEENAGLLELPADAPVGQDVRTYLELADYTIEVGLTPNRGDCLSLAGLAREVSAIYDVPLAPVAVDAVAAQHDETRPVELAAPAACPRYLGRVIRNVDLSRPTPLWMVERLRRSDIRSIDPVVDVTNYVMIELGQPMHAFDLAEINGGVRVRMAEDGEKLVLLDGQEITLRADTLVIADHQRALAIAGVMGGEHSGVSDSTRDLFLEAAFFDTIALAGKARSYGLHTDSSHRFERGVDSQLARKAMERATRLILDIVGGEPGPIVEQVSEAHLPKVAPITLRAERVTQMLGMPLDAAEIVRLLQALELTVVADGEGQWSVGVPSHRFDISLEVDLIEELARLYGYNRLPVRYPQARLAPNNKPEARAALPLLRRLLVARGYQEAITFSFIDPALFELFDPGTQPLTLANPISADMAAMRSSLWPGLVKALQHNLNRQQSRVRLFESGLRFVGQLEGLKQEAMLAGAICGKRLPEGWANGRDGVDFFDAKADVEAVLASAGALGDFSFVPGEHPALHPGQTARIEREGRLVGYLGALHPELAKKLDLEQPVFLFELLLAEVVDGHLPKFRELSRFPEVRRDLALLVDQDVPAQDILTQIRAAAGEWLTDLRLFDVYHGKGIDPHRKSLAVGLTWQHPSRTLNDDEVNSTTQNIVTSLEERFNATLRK
P. aeruginosa PheRS, sequence (Q9I0A3 whole entry): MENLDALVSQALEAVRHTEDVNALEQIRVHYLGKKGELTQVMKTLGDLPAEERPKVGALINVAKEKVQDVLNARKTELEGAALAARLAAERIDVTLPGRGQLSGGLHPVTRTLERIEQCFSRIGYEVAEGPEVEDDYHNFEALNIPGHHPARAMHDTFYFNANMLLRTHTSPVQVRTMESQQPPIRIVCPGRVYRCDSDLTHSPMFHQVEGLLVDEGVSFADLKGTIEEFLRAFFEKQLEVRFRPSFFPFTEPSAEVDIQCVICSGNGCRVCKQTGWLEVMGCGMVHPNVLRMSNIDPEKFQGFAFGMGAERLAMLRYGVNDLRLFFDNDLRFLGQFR

[5] = system: P. aeruginosa (ATCC 47085); test: Broth microdilution MIC; type: cell-based; conditions: Pseudomonas aeruginosa, ATCC47085
[6] = system: P. aeruginosa PAO200 (efflux mutant); test: Broth microdilution MIC; type: cell-based; conditions: Pseudomonas aeruginosa
S. aureus (ATCC 29213) = test: Broth microdilution MIC; type: cell-based; conditions: Staphylococcus aureus, ATCC29213
[7] = system: cytoplasmic protein synthesis in wheat germ extracts; test: Wheat germ extract poly-Phe cytoplasmic protein synthesis assay; type: biochemical; conditions: poly-U mRNA, compound to 132 μM
Procedure, shortened: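 Cytoplasmic poly-Phe synthesis in wheat germ extract programmed with poly-U mRNA, yeast tRNAPhe and [3H]phenylalanine. Levels of mRNA, tRNA, label and Mg++ were optimized for poly-Phe synthesis. Cycloheximide served as reference protein-synthesis inhibitor.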

[8] = system: M. catarrhalis (ATCC 25238); test: Broth microdilution MIC; type: cell-based; conditions: Moraxella catarrhalis, ATCC25238
E. faecalis (ATCC 29212) = test: Broth microdilution MIC; type: cell-based; conditions: Enterococcus faecalis, ATCC29212
E. coli tolC = test: Broth microdilution MIC; type: cell-based; conditions: Escherichia coli
[9] = system: cytoplasmic protein synthesis in wheat germ extracts; conditions: wheat germ extract; at 30 μM; cited from earlier work
[10] = IC50s at five Phe concentrations 25 to 300 μM, ATP fixed at 2.5 mM
[11] = IC50s at six ATP concentrations 25 to 1000 μM, Phe fixed at 100 μM

Cc1cc2c(C(C)C)c(O)c(O)c(C=O)c2c(O)c1-c1c(C)cc2c(C(C)C)c(O)c(O)c(C=O)c2c1O [BPP_03B04, gossypol]
MIC (E. coli (ATCC 25922)): 128 µg/mL (≈ 247 µM) | MIC [1]: 32 µg/mL (≈ 61.7 µM) | MIC [2]: 16 µg/mL (≈ 30.9 µM) | IC50 (S. pneumoniae PheRS): 4.9 µM | Ki (S. pneumoniae PheRS): 0.98 µM | mode of action relative to Phe (S. pneumoniae PheRS; [10]): competitive | mode of action relative to ATP (S. pneumoniae PheRS; [11]): uncompetitive | MIC [3]: 16 µg/mL (≈ 30.9 µM) | decrease of hmPheRS activity [4]: approximately 80% | IC50 (P. aeruginosa PheRS): 2.3 µM | Ki (P. aeruginosa PheRS): 0.83 µM | mode of action relative to Phe (P. aeruginosa PheRS; [10]): competitive | mode of action relative to ATP (P. aeruginosa PheRS; [11]): uncompetitive | MIC [5]: 16 µg/mL (≈ 30.9 µM) | MIC [6]: 16 µg/mL (≈ 30.9 µM) | MIC (S. aureus (ATCC 29213)): 16 µg/mL (≈ 30.9 µM) | inhibition of protein synthesis [7]: no inhibition | MIC [8]: 32 µg/mL (≈ 61.7 µM) | MIC (E. faecalis (ATCC 29212)): 32 µg/mL (≈ 61.7 µM) | MIC (E. coli tolC): 128 µg/mL (≈ 247 µM)

C[C@@H]1C[C@@H]([C@H](O)CC2CC(=O)NC(=O)C2)C(=O)[C@@H](C)C1 [cycloheximide]
inhibition of protein synthesis [9]: inhibited
